According to publication PMC11203390 (Molecular Therapy. Nucleic Acids, 2024):

Key:
siRNA = assay: Electrophoretic mobility shift assay; assay type: binding; settings: pH 7
In short: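 Negative-control siRNA mixed with peptide at 1:20–1:100 siRNA:peptide molar ratios in RNase-free water, then incubated 1 h at 4, 25, 37 or 50 °C to encapsulate. For competition, DSS, 8 M urea stock or 20% NaCl stock was added before or after encapsulation. Complexes were run in dye-free glycerol loading buffer (5% final) on 4% agarose gels stained with ethidium bromide.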

SARS-CoV-2 spike RBD = SARS-CoV-2 spike RBD (Severe acute respiratory syndrome coronavirus 2, UniProt P0DTC2)
Integrin α2 (ITGA2) = Integrin α2 (ITGA2) (Homo sapiens, UniProt P17301); assay: Direct ELISA on HE25-coated plates, ITGA2; assay type: binding; settings: negative control receptor
Integrin α2 (ITGA2), sequence (P17301 30-1132 limits assumed): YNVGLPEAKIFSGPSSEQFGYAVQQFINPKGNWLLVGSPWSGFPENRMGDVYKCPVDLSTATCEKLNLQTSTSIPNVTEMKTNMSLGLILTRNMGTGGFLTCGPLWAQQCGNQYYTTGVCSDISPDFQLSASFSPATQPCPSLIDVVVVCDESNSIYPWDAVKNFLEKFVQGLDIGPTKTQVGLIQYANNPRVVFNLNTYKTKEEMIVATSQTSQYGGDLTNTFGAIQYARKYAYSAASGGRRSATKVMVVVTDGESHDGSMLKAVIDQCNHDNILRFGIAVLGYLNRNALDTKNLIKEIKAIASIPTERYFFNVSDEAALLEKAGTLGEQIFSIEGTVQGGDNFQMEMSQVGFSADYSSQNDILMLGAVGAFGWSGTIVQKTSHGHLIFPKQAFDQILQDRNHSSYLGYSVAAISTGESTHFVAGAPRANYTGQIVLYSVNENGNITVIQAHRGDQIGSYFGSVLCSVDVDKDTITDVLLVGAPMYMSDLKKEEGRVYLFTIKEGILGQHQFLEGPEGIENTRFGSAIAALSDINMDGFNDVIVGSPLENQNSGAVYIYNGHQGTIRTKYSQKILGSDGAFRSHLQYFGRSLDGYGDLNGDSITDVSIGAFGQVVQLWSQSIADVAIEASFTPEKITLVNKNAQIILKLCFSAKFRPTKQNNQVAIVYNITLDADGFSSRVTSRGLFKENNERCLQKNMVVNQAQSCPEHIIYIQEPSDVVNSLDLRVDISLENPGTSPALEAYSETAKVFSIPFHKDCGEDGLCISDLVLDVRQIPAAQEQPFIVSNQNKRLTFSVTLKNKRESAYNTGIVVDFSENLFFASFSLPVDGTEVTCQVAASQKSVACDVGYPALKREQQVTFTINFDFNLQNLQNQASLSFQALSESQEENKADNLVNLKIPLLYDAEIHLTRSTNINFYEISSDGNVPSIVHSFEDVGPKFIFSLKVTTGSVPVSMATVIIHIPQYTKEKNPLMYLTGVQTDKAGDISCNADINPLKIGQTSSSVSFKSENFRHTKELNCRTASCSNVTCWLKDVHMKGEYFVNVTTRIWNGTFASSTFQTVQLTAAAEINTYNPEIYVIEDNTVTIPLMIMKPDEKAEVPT

stearyl-HEHHEHHEHEHGFLGRVRVLRGDKW-amide [HE25]
effect of DSS on binding and preformed complex (siRNA; EMSA competition, 20 mg/mL DSS before or after encapsulation, 50°C, molar ratio 1:100): interfere with the binding and disassemble the preformed complex
effect of urea on binding and preformed complex (siRNA; EMSA competition, 1.6 M urea before or after encapsulation, 50°C, molar ratio 1:100): hindered initial binding but did not affect the ones formed
effect of NaCl on binding and disassembly (siRNA; EMSA competition, 4% NaCl before or after encapsulation, 50°C, molar ratio 1:100): no notable effect on either binding or disassembly
effect of urea on binding (siRNA; EMSA competition, urea, 4°C, molar ratio 1:100): not observed before encapsulation
encapsulation efficiency at 50°C (siRNA; EMSA, 50°C): significantly increases
binding of spike RBD to HE25-coated plates (SARS-CoV-2 spike RBD): recognized
binding of ITGA2 to HE25 (Integrin α2 (ITGA2)): did not efficiently bind
